Bounds are passed on as bounds.

Data set [1] deals with T1, Amine oxidase [flavin-containing] A (Homo sapiens, UniProt P21397).
T1 sequence (P21397 whole entry): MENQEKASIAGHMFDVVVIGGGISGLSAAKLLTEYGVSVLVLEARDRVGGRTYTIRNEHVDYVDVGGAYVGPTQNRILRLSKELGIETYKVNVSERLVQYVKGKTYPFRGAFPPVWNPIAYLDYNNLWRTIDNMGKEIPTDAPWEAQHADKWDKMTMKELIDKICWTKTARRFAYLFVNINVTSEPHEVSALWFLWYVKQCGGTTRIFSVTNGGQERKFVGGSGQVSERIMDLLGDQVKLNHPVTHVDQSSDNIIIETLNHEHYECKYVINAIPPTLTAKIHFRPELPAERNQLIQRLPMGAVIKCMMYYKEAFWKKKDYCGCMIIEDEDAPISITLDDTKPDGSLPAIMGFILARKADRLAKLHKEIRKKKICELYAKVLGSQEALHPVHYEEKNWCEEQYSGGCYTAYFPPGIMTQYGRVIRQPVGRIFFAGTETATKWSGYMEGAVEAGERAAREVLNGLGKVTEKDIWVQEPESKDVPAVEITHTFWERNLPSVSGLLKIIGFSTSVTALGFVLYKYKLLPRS
The data set can be described thus: Inhibition of recombinant human MAOA expressed in baculovirus infected BTI insect cells at 1 to 100 uM using p-tyramine as substrate preincubated for 30 mins followed by substrate addition and measured over 45 mins by horseradish peroxidase-Amplex Red-coupled fluorometric assay relative to control. As to conditions: 0.75 h. Put shortly: (§1)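 Human recombinant MAO-A or MAO-B enzyme. Activity detected fluorometrically with the Amplex Red monoamine oxidase assay.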

The nature of data set [2]: Antioxidant activity assessed as increase in total ferric ion reducing activity at 1000 uM using FeCl3.6H2O and TPTZ incubated for 10 mins under dark condition by FRAP assay relative to control. In kind it is functional. Further details: scale not given: the % may be the effect or the level left. The method in brief: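 FRAP reagent made by mixing 10 parts 300 mM acetate buffer pH 3.6, 1 part 10 mM TPTZ in 40 mM HCl and 1 part 20 mM FeCl3·6H2O. Reagent mixed with compound solution, 10 min at room temperature in the dark. Ferrous-TPTZ complex read at 593 nm. Result is absorbance increase versus solvent sample. FeSO4·7H2O standard curve, 37.5–1200 μM.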

For a further data set, the system named is Brain. The data set can be described thus: Antioxidant activity in rat brain homogenate assessed as inhibition of FeCl2/ascorbic acid-induced lipid peroxidation by measuring reduction in TBARS level at 1000 uM preincubated for 5 mins followed by FeCl2/ascorbic acid addition and measured after 30 mins relative to control. In kind it is functional, tissue-based. Further details: scale not given: the % may be the effect or the level left. The method in brief:
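Rat brain homogenate in 0.9% saline, 10 mg tissue/ml, preincubated 5 min at 37 °C with compound or vehicle. Peroxidation started with 0.5 mM FeCl2 plus 2 mM ascorbic acid (added-solution concentrations). After 30 min, stopped with 0.2% BHT. Thiobarbituric acid reagent added, heated 15 min in boiling water, TBARS extracted into n-butanol and read at 532 nm. Carvedilol as reference.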

The target in data set [3] is T2, Adenosine receptor A1 (Homo sapiens) (UniProt P30542).
T2 sequence (whole entry): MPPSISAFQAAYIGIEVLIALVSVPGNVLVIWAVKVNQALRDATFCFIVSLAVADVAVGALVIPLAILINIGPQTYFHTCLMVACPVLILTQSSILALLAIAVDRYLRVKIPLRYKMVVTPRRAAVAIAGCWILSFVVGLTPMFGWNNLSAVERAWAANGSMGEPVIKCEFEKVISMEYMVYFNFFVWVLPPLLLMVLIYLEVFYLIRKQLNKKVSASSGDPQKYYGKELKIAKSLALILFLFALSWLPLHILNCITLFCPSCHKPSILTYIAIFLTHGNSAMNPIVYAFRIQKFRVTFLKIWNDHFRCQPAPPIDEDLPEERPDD
Briefly: Displacement of [3H]CCPA from recombinant human adenosine A1 receptor expressed in CHO cells at 1 uM relative to control. In kind it is cell-based. Put shortly: (§2)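 Purchased membranes of CHO cells expressing human A1 ([3H]CCPA) or human A3 ([3H]PSB-11). A single high compound concentration is screened first; for potent compounds, full inhibition curves spanning 3 orders of magnitude. At least three independent experiments.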

Another data set concerns the target T3, Adenosine receptor A1 (Homo sapiens, UniProt P30542).
T3 sequence (P30542 whole entry): T2 sequence (whole entry)
The data set can be described thus: Displacement of [3H]CCPA from recombinant human adenosine A1 receptor expressed in CHO cells. In kind it is cell-based.

Data set [4] concerns the target T1, Amine oxidase [flavin-containing] A. The data set can be described thus: Inhibition of recombinant human MAOA expressed in baculovirus infected BTI insect cells using p-tyramine as substrate preincubated for 30 mins followed by substrate addition and measured over 45 mins by horseradish peroxidase-Amplex Red-coupled fluorometric assay. Put shortly: as §1
Data set [5] can be described thus: Solubility of the compound in MEM media at 10 to 100 uM. In kind it is physicochemical.
Data set [6] has as its target T4, Amine oxidase [flavin-containing] B (Homo sapiens, UniProt P27338).
T4 sequence (P27338 whole entry): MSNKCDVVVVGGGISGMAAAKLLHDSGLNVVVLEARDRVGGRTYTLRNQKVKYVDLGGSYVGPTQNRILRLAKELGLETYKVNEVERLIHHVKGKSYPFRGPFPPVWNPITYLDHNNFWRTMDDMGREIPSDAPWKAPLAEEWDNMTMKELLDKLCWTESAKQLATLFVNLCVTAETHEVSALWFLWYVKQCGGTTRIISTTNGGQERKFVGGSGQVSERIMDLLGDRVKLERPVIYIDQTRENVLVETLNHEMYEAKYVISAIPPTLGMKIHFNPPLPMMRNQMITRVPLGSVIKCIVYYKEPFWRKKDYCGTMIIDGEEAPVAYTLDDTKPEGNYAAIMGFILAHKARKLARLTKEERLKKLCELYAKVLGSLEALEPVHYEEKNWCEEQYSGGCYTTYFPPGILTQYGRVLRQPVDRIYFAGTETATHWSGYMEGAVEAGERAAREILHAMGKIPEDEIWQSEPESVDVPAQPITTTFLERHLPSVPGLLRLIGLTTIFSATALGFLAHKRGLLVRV
The data set can be described thus: Inhibition of recombinant human MAOB expressed in baculovirus infected BTI insect cells using p-tyramine as substrate preincubated for 30 mins followed by substrate addition and measured over 45 mins by horseradish peroxidase-Amplex Red-coupled fluorometric assay. The method in brief: as §1

Data set [7] addresses T5, Adenosine receptor A3 (Homo sapiens) (UniProt P0DMS8).
T5 sequence (whole entry): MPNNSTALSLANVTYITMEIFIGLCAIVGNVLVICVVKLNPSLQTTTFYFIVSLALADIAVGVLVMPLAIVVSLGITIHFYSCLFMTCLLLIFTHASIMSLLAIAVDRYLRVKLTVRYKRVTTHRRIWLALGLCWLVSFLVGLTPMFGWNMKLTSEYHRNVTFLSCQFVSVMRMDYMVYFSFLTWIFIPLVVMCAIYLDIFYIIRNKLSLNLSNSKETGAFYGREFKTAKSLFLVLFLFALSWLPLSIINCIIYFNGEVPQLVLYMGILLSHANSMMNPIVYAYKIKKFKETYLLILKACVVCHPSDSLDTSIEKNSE
Briefly: Displacement of [3H]PSB11 from recombinant human adenosine A3 receptor expressed in CHO cells at 1 uM relative to control. In kind it is cell-based. The method in brief: as §2
In general terms: Loss of bound radioactivity is the signal in a displacement assay; it reports binding, not function.

Turning to `Cn1c(=O)c2c(nc3n2CCCCN3Cc2ccc(Cl)c(Cl)c2)n(C)c1=O`, in data set [1], the “inhibition (INH)” value was 5%. Also, the Activity was found to be 0.59% in [2] and 16.6% in the data set on Brain. Also, the inhibition (in general, the drop in the measured response relative to a control, in per cent) was 21% in [3] and 26% in [7]. On Adenosine receptor A1, the Ki – broadly, a dissociation constant, usually derived from enzyme kinetics or from competition with a known ligand – was over 1000 nM. Also, the figures for the IC50 in data set [4] and in data set [6] were over 1000 nM and 83 nM, respectively. Also, the solubility entry in data set [5] is “Insoluble”.

The values above are taken from ChEMBL document CHEMBL4480426, “Novel multi-target directed ligands based on annelated xanthine scaffold with aromatic substituents acting on adenosine receptor and monoamine oxidase B. Synthesis, in vitro and in silico studies” (Bioorg Med Chem, 2019).
